Active and inactive are the calls of the source. The rule behind the calls is not given here.
How the values were obtained:
Pyricularia oryzae = assay: Antifungal activity against Pyricularia oryzae HNM 1003 assessed as growth inhibition at 0.6 mM measured after 48 hrs by microbroth dilution method; type: functional; conditions: HNM 1003, 48 h, read-out: GI
[1] = biological target: T1, Oxysterols receptor LXR-alpha (Homo sapiens, UniProt Q13133); assay: Transactivation of recombinant GAL4-fused human LXRalpha LBD (163 to 447 residues) expressed in human L02 cells measured after 24 hrs by luciferase reporter gene assay; type: cell-based
T1 sequence (Q13133 whole entry): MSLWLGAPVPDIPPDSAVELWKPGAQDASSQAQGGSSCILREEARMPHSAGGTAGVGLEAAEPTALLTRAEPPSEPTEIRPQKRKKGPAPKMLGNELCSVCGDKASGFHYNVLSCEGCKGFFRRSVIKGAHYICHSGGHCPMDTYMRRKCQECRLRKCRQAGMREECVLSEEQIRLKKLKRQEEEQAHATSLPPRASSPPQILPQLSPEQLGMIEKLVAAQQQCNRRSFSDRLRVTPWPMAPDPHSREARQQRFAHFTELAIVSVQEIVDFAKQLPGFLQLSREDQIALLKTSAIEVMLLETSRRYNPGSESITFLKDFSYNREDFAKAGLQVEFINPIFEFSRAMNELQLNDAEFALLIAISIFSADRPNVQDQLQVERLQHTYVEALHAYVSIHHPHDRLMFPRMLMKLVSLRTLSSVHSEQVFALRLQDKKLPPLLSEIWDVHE

[2] = biological target: T2, Tyrosine-protein phosphatase non-receptor type 2 (Homo sapiens, UniProt P17706); assay: (§1) Inhibition of recombinant human TCPTP expressed in Escherichia coli […] preincubated for 15 mins followed by substrate addition and measured after 60 mins
T2 sequence (P17706 whole entry): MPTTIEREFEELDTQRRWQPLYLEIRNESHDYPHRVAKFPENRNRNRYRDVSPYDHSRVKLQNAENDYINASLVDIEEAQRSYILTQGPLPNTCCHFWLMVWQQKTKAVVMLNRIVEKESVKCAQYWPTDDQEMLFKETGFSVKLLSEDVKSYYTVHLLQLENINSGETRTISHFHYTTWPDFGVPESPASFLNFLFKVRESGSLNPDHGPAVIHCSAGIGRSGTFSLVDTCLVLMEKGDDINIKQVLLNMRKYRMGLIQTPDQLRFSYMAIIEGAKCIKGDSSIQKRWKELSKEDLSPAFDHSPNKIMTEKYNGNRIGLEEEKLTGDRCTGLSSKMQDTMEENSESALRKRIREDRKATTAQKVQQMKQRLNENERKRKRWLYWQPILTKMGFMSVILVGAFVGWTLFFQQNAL
In short: (§2)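 Recombinant human phosphatases were expressed in E. coli and purified. Enzyme and compound were preincubated for 15 min at room temperature in pH 6.5 buffer (50 mM HEPES, 100 mM NaCl, 1 mM EDTA, 1 mM DTT). Buffer containing 50 mM pNPP was then added and the mix incubated for 60 min at 37 °C. Product p-nitrophenol was read at 405 nm. Assays were run in triplicate and IC50 derived.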

[3] = biological target: Tyrosine-protein phosphatase non-receptor type 6 (Homo sapiens, UniProt P29350); assay: Inhibition of recombinant human SHP1 expressed in Escherichia coli […] preincubated for 15 mins followed by substrate addition and measured after 60 mins; in short: as §2
Chain of Tyrosine-protein phosphatase non-receptor type 6 (P29350 whole entry): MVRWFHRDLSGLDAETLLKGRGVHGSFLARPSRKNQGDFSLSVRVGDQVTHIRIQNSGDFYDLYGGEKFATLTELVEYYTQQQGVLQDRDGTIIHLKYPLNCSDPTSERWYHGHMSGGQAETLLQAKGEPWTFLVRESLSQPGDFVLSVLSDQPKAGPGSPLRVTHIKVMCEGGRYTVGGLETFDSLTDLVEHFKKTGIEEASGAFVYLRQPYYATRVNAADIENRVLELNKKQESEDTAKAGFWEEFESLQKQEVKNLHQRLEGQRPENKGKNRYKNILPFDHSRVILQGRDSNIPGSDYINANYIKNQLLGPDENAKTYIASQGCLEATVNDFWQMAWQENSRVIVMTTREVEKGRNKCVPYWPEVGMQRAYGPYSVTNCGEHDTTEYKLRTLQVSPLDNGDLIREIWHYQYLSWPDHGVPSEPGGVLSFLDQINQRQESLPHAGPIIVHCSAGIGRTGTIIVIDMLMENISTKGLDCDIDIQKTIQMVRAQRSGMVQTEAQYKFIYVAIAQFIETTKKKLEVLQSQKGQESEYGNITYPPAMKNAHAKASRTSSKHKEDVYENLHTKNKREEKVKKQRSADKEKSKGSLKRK

[4] = biological target: T3, Tyrosine-protein phosphatase non-receptor type 9 (Homo sapiens, UniProt P43378); assay: (§3) Inhibition of recombinant human MEG2 expressed in Escherichia coli […] preincubated for 15 mins followed by substrate addition and measured after 60 mins; in short: as §2
T3 sequence (P43378 whole entry): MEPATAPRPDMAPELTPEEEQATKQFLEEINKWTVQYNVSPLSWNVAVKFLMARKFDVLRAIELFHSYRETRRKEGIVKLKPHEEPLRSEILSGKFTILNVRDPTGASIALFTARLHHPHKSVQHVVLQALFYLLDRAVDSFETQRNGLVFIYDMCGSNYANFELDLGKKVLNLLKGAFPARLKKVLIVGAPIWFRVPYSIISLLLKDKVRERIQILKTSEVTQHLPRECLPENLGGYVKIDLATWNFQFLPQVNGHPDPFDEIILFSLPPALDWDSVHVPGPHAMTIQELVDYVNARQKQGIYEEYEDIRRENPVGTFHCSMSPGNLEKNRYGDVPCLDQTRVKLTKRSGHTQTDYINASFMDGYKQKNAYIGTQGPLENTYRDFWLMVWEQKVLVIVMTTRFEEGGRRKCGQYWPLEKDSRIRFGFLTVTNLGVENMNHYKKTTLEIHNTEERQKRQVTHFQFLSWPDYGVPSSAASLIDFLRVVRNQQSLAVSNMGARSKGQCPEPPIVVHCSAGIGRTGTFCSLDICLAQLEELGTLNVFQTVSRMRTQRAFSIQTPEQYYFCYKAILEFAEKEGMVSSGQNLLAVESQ

Curvularia australiensis = assay: Antifungal activity against Curvularia australiensis BY01 assessed as growth inhibition at 0.6 mM measured after 48 hrs by microbroth dilution method; type: functional; conditions: BY01, 48 h, read-out: GI
In short: (§4)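 Fungi were grown on PDA plates for 6−8 days at 30 °C, then the mycelia were moved into PD medium and filtered through cotton to give a spore suspension. Each well held PD medium, sample from a 10 mg/mL DMSO stock at about 0.6 mM, and spores (1 × 10^6 CFU). DMSO served as the negative control. OD600 was read at 0 and 48 h at 28 °C and percent growth inhibition calculated.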

Fusarium oxysporum = assay: Antifungal activity against Fusarium oxysporum HNM 1003 assessed as growth inhibition at 0.6 mM measured after 48 hrs by microbroth dilution method; type: functional; conditions: HNM 1003, 48 h, read-out: GI; in short: as §4
[5] = biological target: T4, Tyrosine-protein phosphatase non-receptor type 11 (Homo sapiens, UniProt Q06124); assay: (§5) Inhibition of recombinant human SHP2 expressed in Escherichia coli […] preincubated for 15 mins followed by substrate addition and measured after 60 mins; in short: as §2
T4 sequence (Q06124 whole entry): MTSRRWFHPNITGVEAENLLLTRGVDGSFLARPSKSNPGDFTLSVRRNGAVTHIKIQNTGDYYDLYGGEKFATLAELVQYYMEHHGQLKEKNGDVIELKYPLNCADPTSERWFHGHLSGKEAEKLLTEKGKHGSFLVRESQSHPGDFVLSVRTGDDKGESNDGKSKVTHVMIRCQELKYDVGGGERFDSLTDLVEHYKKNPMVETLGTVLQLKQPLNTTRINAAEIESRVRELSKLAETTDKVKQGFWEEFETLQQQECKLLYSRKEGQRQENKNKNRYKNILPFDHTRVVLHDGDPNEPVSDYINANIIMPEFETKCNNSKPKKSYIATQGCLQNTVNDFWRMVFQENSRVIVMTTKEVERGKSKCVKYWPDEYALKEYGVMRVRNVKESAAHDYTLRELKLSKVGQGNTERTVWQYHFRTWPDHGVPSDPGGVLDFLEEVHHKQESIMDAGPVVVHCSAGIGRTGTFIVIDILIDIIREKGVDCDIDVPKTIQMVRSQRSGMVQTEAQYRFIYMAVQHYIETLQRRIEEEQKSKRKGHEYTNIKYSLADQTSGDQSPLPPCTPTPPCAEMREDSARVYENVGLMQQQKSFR

[6] = tested on: Colletotrichum gloeosporioides; assay: Antifungal activity against Colletotrichum gloeosporioides HNM 1003 assessed as growth inhibition at 0.6 mM measured after 48 hrs by microbroth dilution method; type: functional; conditions: HNM 1003, 48 h, read-out: GI; in short: as §4
[7] = biological target: L-lactate dehydrogenase A chain (Homo sapiens) (UniProt P00338); assay: Inhibition of recombinant human LDHA expressed in Escherichia coli […] preincubated for 15 mins followed by substrate addition and measured after 60 mins
[8] = biological target: T5, Tyrosine-protein phosphatase non-receptor type 1 (Homo sapiens, UniProt P18031); assay: (§6) Inhibition of recombinant human PTP1B expressed in Escherichia coli […] preincubated for 15 mins followed by substrate addition and measured after 60 mins; in short: as §2
T5 sequence (P18031 whole entry): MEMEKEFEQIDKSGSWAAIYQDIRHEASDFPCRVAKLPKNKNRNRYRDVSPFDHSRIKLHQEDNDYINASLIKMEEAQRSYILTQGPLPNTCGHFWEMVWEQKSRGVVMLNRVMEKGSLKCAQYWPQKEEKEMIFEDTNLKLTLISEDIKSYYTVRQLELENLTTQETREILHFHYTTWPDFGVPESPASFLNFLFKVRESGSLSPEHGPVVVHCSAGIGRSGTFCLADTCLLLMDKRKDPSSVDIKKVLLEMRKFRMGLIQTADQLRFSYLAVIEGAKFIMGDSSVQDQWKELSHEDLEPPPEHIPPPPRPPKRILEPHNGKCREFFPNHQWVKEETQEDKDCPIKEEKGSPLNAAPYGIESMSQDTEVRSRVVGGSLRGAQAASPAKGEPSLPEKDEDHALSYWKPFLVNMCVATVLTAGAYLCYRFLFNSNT

[9] = biological target: Indoleamine 2,3-dioxygenase 1 (Homo sapiens, UniProt P14902); assay: Inhibition of recombinant human IDO1 expressed in Escherichia coli […] preincubated for 15 mins followed by substrate addition and measured after 60 mins
[10] = biological target: T6, Tyrosine-protein phosphatase non-receptor type 2 (Homo sapiens) (UniProt P17706); assay: as §1; in short: as §2
T6 sequence (whole entry): T2 sequence (P17706 whole entry)

[11] = biological target: T7, Tyrosine-protein phosphatase non-receptor type 9 (Homo sapiens) (UniProt P43378); assay: as §3; in short: as §2
T7 sequence (whole entry): T3 sequence (P43378 whole entry)

[12] = biological target: T8, Tyrosine-protein phosphatase non-receptor type 11 (Homo sapiens) (UniProt Q06124); assay: as §5; in short: as §2
T8 sequence (whole entry): T4 sequence (Q06124 whole entry)

[13] = biological target: T9, Tyrosine-protein phosphatase non-receptor type 1 (Homo sapiens) (UniProt P18031); assay: as §6; in short: as §2
T9 sequence (whole entry): T5 sequence (P18031 whole entry)

Row | Compound | inhibition of growth at 600 µM (Pyricularia oryzae) | EC50 [1] | IC50 [2] | IC50 [3] | IC50 [4] | inhibition of growth at 600 µM (Curvularia australiensis) | inhibition of growth at 600 µM (Fusarium oxysporum) | IC50 [5] | inhibition of growth at 600 µM [6] | inhibition [7] | IC50 [8] | IC50 [9] | inhibition [10] | inhibition [3] | inhibition [11] | inhibition [12] | inhibition [13] | inhibition [9]
1 | CC[C@@H](C)C1=C2N=C3OC=CC=C[C@]3(OC)C(=O)N2[C@@H](Cc2ccccc2)C(=O)N1 | < 50% | 41 µM | 14 to 87 µM | 14 to 87 µM | 14 to 87 µM | < 50% | < 50% | 14 to 87 µM | < 50% | inactive | 14 to 87 µM | 14 to 87 µM | – | – | – | – | – | –
2 | C[C@@H]1C(=O)N[C@](O)(Cc2ccccc2)c2nc3c(O)cccc3c(=O)n21 | < 50% | 5.3 µM | – | – | – | < 50% | < 50% | – | < 50% | inactive | – | – | inactive | inactive | inactive | inactive | inactive | inactive
3 | C[C@@H]1C(=O)N[C@@](O)(Cc2ccccc2)c2nc3c(O)cccc3c(=O)n21 | < 50% | 1.7 µM | – | – | – | < 50% | < 50% | – | < 50% | inactive | – | – | inactive | inactive | inactive | inactive | inactive | inactive
4 | C[C@@H]1C(=O)N/C(=C\c2ccccc2)c2nc3c(O)cccc3c(=O)n21 | < 50% | 1.7 µM | 14 to 87 µM | 14 to 87 µM | 14 to 87 µM | < 50% | < 50% | 14 to 87 µM | < 50% | inactive | 14 to 87 µM | 14 to 87 µM | – | – | – | – | – | –
5 | C[C@@H]1C(=O)N/C(=C\c2ccccc2)c2nc3c(c(=O)n21)C=CC=CO3 | < 50% | 50 µM | – | – | – | < 50% | < 50% | – | < 50% | inactive | – | – | inactive | inactive | inactive | inactive | inactive | inactive

— ChEMBL document CHEMBL4392864, “Diketopiperazine-Type Alkaloids from a Deep-Sea-Derived Aspergillus puniceus Fungus and Their Effects on Liver X Receptor α” (J Nat Prod, 2019)
